From PubChem BioAssay
Inconclusive results are not listed.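 Rule for the calls, unless noted: active = cell viability at or below a set limit in both duplicate runs, the limit being the all-compound median minus 4 SD (cut at about 23% in these data, passing the limit was not always enough); inconclusive = no clear call, values can overlap the other calls; inactive = the rest.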

How the values were obtained:
[1] = S. cerevisiae growth inhibition in permissive medium (OD615), pilot counter-assay for S. cerevisiae lifespan shortening project, permissive growth control (AID 705;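 active = growth inhibition above 25% in both replicates, a cutoff set 3 SD above the mean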); settings: OD615, 24 h, at 10 µM, stronger effect = higher value
In short: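 Test system: Saccharomyces cerevisiae strain carrying genetically modified DeaD replicative-lifespan system; buffer or medium: SC raffinose/galactose permissive medium; dosing: one dose 10 µM, DMSO 0.25% final; times: 24 h exposure, 30 °C; measured by: OD at 615 nm; read-out basis: growth inhibition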

[2] = S. cerevisiae growth inhibition in restrictive medium, OD615, pilot screen, restrictive growth control, yeast lifespan reduction project (AID 706;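 active = growth inhibition above a set limit, 3 SD over mean compound inhibition, in both replicates, cut at about 43% in these data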;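 note: modified DeaD lifespan yeast strain shifted to restrictive glucose medium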); settings: OD615, 48 h, at 10 µM, stronger effect = higher value
In short: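 material = engineered S. cerevisiae DeaD strain | buffer or medium = glucose-based CSMM-D restrictive medium | dosing = one concentration, 10 µM final, 0.25% DMSO | schedule = 4 h pre-growth plus 48 h compound exposure, 30 °C | detection = OD615 absorbance reading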

[3] = doxorubicin toxicity protection in MRP-1 cells – H69AR cells, CellTiter-Glo, duplicate, MRP-1 activator project, pilot screen (AID 807;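 active = viability increase at or above a cutoff of the median across tested compounds plus 3 SD, cut at about 8.5% in these data, passing the limit was not always enough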;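 note: compound pretreatment 18-22 h then 72 h combined with doxorubicin; 0% = doxorubicin alone and 100% = vehicle without doxorubicin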); settings: H69AR viability with doxorubicin, CellTiter-Glo luminescence; at 10 µM; stronger effect = higher value
[4] = viability of HCT116 without oncogenic beta-catenin – human colon tumor cells, pilot screen (AID 823); settings: HCT116 beta-catenin knockout viability, CellTiter-Glo, 60 h; at 10 µM; stronger effect = lower value;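 note: 0% = wells killed by 20 µM Hyamine and 100% = untreated DMSO cell wells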
[5] = viability of PTEN-null HCT116 cells – cell-based, HCT116 clonal line, CellTiter-Glo, pilot screen (AID 824;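 active = viability at or below 27.92% in each of two runs, the all-compound median minus 4 SD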;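 note: 0% = 20 µM Hyamine control and 100% = vehicle cell control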); settings: HCT116 PTEN-deleted viability, 60 h, at 10 µM, stronger effect = lower value
[6] = RAM pathway blockade in budding yeast – dse1pr::URA3 reporter, 5-FOA selection, pilot screen (AID 869;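 active = inhibition over a set limit, the all-compound mean plus 3 SD, in both replicate runs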;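 note: 0% = DMSO wells with no growth and 100% = 10 µM 1-NA-PP1 with full growth; RAM network block rescues cells from 5-FOA so hits raise OD615 growth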); settings: S. cerevisiae dse1pr::URA3 5-FOA growth, OD615, 2 d; at 10 µM; stronger effect = higher value; strain carries analog-sensitive mutant Cbk1 kinase
[7] = RAM signaling pathway blockade in yeast – S. cerevisiae, Pdr1DBD-CYC8 efflux-inhibited sensitized strain, primary screen (AID 1298;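 active = RAM network inhibition above 8.4% in each of two replicates, 3 SD over the compound average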;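 note: 0% = DMSO untreated cells without growth and 100% = 10 µM 1-NA-PP1 full growth; higher means more yeast growth rescued from 5-FOA killing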); settings: S. cerevisiae cbk1-as DSE1-URA3 strain, 5-FOA growth OD615, 2 d; at 50 µM; stronger effect = higher value

Cc1cccc(NC(=O)c2ccccc2Br)n1
inactive: growth inhibition [1] 4.2% | growth inhibition [2] 24% | viability increase [3] -3.61% | viability [4] 103% | viability [5] 94% | inhibition [6] 0.97% | RAM network inhibition [7] 2.02%

O=C1CCCC2=C1C1(O)C(=O)c3ccccc3C1(O)O2 (stereo not given)
inactive: growth inhibition [1] -7.89% | growth inhibition [2] -16% | viability increase [3] -4.62% | viability [4] 89.4% | viability [5] 88.7% | inhibition [6] 1.28% | RAM network inhibition [7] 1.91%

O=C(O)c1ccc(F)c(S(=O)(=O)Nc2ccccc2)c1
inactive: growth inhibition [1] -3.28% | growth inhibition [2] -2.19% | viability increase [3] 1.08% | viability [4] 96.2% | viability [5] 101% | inhibition [6] -0.93% | RAM network inhibition [7] -0.06%

O=C(CN1CCOc2ccccc21)NC1CC1
inactive: growth inhibition [1] -8.82% | growth inhibition [2] 8.71% | viability increase [3] -3.71% | viability [4] 88.1% | viability [5] 98.8% | inhibition [6] 1.16% | RAM network inhibition [7] -0.26%

NC(=O)c1ccsc1NC(=O)C1CC1
inactive: growth inhibition [1] -0.315% | growth inhibition [2] 0.175% | viability increase [3] -2.38% | viability [4] 103% | viability [5] 100% | inhibition [6] 1.22% | RAM network inhibition [7] 0.32%

COC(=O)CCC(=O)Nc1nc(-c2ccccc2)cs1
inactive: growth inhibition [1] -18.5% | growth inhibition [2] -17.9% | viability increase [3] -0.35% | viability [4] 99% | viability [5] 99.1% | inhibition [6] 0.475% | RAM network inhibition [7] 11%

COc1cc(C2NC(=O)NC(C)=C2C(=O)OC2CCCCC2)cc(Br)c1O (stereo not given)
inactive: growth inhibition [1] -9.15% | growth inhibition [2] -9.77% | viability increase [3] 0.18% | viability [4] 82.1% | viability [5] 77.3% | inhibition [6] 0.33% | RAM network inhibition [7] 8.82%

O=C(O)[C@@H](c1ccccc1)N1Cc2ccccc2C1=O
inactive: growth inhibition [1] 2.66% | growth inhibition [2] -13.5% | viability increase [3] -0.32% | viability [4] 104% | viability [5] 96.7% | inhibition [6] 1.13% | RAM network inhibition [7] 1.56%

Cc1cccc(NC(=O)C2C(C(=O)O)C3C=CC2C32CC2)c1C (stereo not given)
inactive: growth inhibition [1] -2.43% | growth inhibition [2] -9.19% | viability increase [3] -1.67% | viability [4] 95.2% | viability [5] 93.5% | inhibition [6] 1.42% | RAM network inhibition [7] -0.78%

CCn1c(=NC(=O)c2ccc(N3C(=O)CCC3=O)cc2)sc2c(OC)ccc(OC)c21
inactive: growth inhibition [1] -5.79% | growth inhibition [2] -11.5% | viability increase [3] -0.73% | viability [4] 97.9% | viability [5] 92.7% | inhibition [6] 1.86% | RAM network inhibition [7] 8.5%

CCSc1nnc(Cn2c(=O)sc3ccccc32)n1C
inactive: growth inhibition [1] -8.03% | growth inhibition [2] 5.23% | viability increase [3] -0.33% | viability [4] 95.7% | viability [5] 96.2% | inhibition [6] 0.71% | RAM network inhibition [7] -0.45%

CCn1c(C2CC(=O)N(c3ccc(C)c(C)c3)C2)nc2ccccc21 (stereo not given)
inactive: growth inhibition [1] -6.54% | growth inhibition [2] 1.06% | viability increase [3] -3.09% | viability [4] 86.7% | viability [5] 89.9% | inhibition [6] -0.35% | RAM network inhibition [7] 0.57%

Cn1c(SCC(=O)Nc2ccc(F)cc2F)nnc1-c1cccnc1
inactive: growth inhibition [1] -13.9% | growth inhibition [2] -8.12% | viability increase [3] -0.94% | viability [4] 104% | viability [5] 95% | inhibition [6] 3.28% | RAM network inhibition [7] -0.27%

Cc1ccccc1NC(=O)CCN1CCN(Cc2ccccc2)CC1
inactive: growth inhibition [1] -9.43% | growth inhibition [2] 3.58% | viability increase [3] -3.29% | viability [4] 94.8% | viability [5] 89.6% | inhibition [6] 1.85% | RAM network inhibition [7] 5.05%

CCOC(=O)CCc1n[nH]c(=O)[nH]c1=O
inactive: growth inhibition [1] -3.33% | growth inhibition [2] 5.9% | viability increase [3] -0.23% | viability [4] 102% | viability [5] 104% | inhibition [6] 1.46% | RAM network inhibition [7] 0%
